Assay results from the array DNA melting data of Ke et al. (doi:10.1101/2024.01.08.574731).

Columns and labels:
[1] = folding enthalpy; higher = less favourable; fluorescence melt of hairpins on a sequencing array, two-state fit; details: sodium 0.088 M
Summary of the method: (§1)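 On a sequenced MiSeq flow cell, library hairpins with annealed Cy3 and quencher oligos were imaged for Cy3 fluorescence in 2.5 °C steps up to 60 °C, in 50 mM Na-HEPES pH 8.0, 25 mM NaCl. Normalisation used pre-quench Cy3 and control constructs. Bootstrapped two-state fits gave melting temperature and folding enthalpy, combined by inverse variance across four replicates and with fitted temperatures raised by 9.35 °C to match UV melts.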

[2] = melting temperature; fluorescence melt of hairpins on a sequencing array, two-state fit, raised by 9.35 °C to match UV melts; details: sodium 0.088 M
Summary of the method: as §1

Row | Sequence | folding enthalpy [1] [kcal/mol] | Tm [2] [°C]
1 | GACTGCGGAAACGCAACC (..((((....))))..) | -9.21 | 25.1
2 | GACTGCGGAAACGCGGTC (((.(((....))).))) | -34.1 | 63.5
3 | GACTGGGGAAACCCGGTC (((.(((....))).))) | -41.7 | 54.1
4 | GACTGGGGAAACTCAGTC (((((.(....).))))) | -40.5 | 49.9
5 | GACTGGGGAAACTCGGTC (((.(.(....).).))) | -21.3 | 38.5
6 | GACTTACGAAAGTAGGTC (((.(((....))).))) | -27.5 | 49.3
7 | GACTTACGAAAGTAGTC (((.(((....)))))) | -26.8 | 43.1
8 | GACTTACGAAAGTATGTC (((.(((....))).))) | -32.9 | 47.8
9 | GACTTCCGAAAGGACGTC (((.(((....))).))) | -32.3 | 48.9
10 | GACTTCGGAAACGAAATC ((.((((....)))).)) | -22.9 | 31.9
11 | GACTTGCGAAAGCACGTC (((.(((....))).))) | -23.3 | 52.4
12 | GACTTGGGAAACCAAGTC (((((((....))))))) | -35.8 | 62.3
13 | GACTTGGGAAACCAGGTC (((.(((....))).))) | -37 | 46.4
14 | GACTTTGGAAACAAGGTC (((.(((....))).))) | -38.1 | 41.8
15 | GAGAACACGAAAGTGCTC (((..(((....)))))) | -15.6 | 32.9
16 | GAGAACGAAAGTTCTC ((((((....)))))) | -36 | 62.4
17 | GAGAACGAAAGTTGGCTC ((((((....)))..))) | -19.1 | 30.6
18 | GAGAACGAAAGTTGTCTC ((((((....)))..))) | -27.2 | 43.5
19 | GAGAACGCGAAAGCGCTC (((..(((....)))))) | -12.2 | 39
20 | GAGAACGGAAACGTTTTC ((.((((....)))).)) | -25.3 | 41.3
21 | GAGAAGACGAAAGTCCTC (((..(((....)))))) | -13.2 | 31.4
22 | GAGAAGCGAAAGCTCCTC (((.(((....))).))) | -21.7 | 45.1
23 | GAGAAGGAAACTTCTC ((((((....)))))) | -23.3 | 48.3

Row | Sequence | folding enthalpy [1] [kcal/mol] | Tm [2] [°C]
24 | GAGAAGGGAAACCCTCTC ((((.((....)).)))) | -22.8 | 35.6
25 | GAGAAGGGAAACCTTTTC ((.((((....)))).)) | -28.4 | 28.8
26 | GAGAATGCGAAAGCACTC (((..(((....)))))) | -9.82 | 32
27 | GAGACAGGAAACCGTCTC (((((.(....).))))) | -29.2 | 46.3
28 | GAGACAGGAAACTGTTTC ((.((((....)))).)) | -29.1 | 37.9
29 | GAGACCGAAAGGTCCCTC ((((((....)))..))) | -11.1 | 44.6
30 | GAGACCGAAAGGTGCCTC ((((((....)))..))) | -12.7 | 31.1
31 | GAGACGGAAACGTCTC ((((((....)))))) | -39.8 | 63.3
32 | GAGACGGGAAACCATCTC ((((.((....)).)))) | -24.5 | 36.8
33 | GAGAGACGAAAGTCGCTC (((.(((....))).))) | -32.3 | 60.5
34 | GAGAGAGGAAACTCTCTC (((((((....))))))) | -35.4 | 57.9
35 | GAGAGCGAAAGCTACCTC ((((((....)))..))) | -10.4 | 30.1
36 | GAGAGCGAAAGCTCCCTC ((((((....)))..))) | -10.3 | 44
37 | GAGAGCGAAAGCTGCTC ((((((....))).))) | -14 | 47
38 | GAGAGCGAAAGCTTGCTC ((((((....)))..))) | -10.4 | 35.5
39 | GAGAGGGGAAACCTTCTC ((((.((....)).)))) | -27.4 | 40.3
40 | GAGAGTCCGAAAGGACTC (((..(((....)))))) | -8.55 | 60.4
41 | GAGAGTGAAAACTCTC ((((((....)))))) | -32.1 | 53.9
42 | GAGAGTGGAAACATTCTC ((((.((....)).)))) | -32.6 | 38.5
43 | GAGAGTGGAAACGTTCTC ((((..(....)..)))) | -14.4 | 33.9
44 | GAGATAGGAAACTGTCTC ((((.((....)).)))) | -29.5 | 41.3
45 | GAGATCCGAAAGGACCTC (((.(((....))).))) | -28.4 | 47.1
46 | GAGATCGCGAAAGCGCTC (((..(((....)))))) | -8.57 | 33.6

Row | Sequence | folding enthalpy [1] [kcal/mol] | Tm [2] [°C]
47 | GAGATCGGAAACAATCTC (((((.(....).))))) | -15.3 | 32.5
48 | GAGATGGGAAACCATCTC (((((((....))))))) | -39.2 | 60.3
49 | GAGCAACCGAAAGGTCTC (((..(((....)))))) | -13.1 | 30.1
50 | GAGCAACGAAAGTTACTC (((.(((....))).))) | -26.2 | 42.9
51 | GAGCAAGAAATTGCTC ((((((....)))))) | -29.8 | 54.8
52 | GAGCAAGGAAACTTGCTC (((((((....))))))) | -40.4 | 63.8
53 | GAGCAAGGAAACTTGTTC ((.((((....)))).)) | -26.1 | 36.2
54 | GAGCACGAAAGTGACCTC ((((((....)))..))) | -15.1 | 39.6
55 | GAGCACGAAAGTGCCCTC ((((((....)))..))) | -9.48 | 44.3
56 | GAGCACGAAAGTGGCTC ((((((....))).))) | -24.2 | 56.5
57 | GAGCACGAAAGTGTCCTC ((((((....)))..))) | -12.9 | 35.2
58 | GAGCACGGAAACATGCTC (((((.(....).))))) | -35 | 45.4
59 | GAGCACGGAAACGCGCTC ((((.((....)).)))) | -42.9 | 55.3
60 | GAGCAGGGAAACCCGCTC ((((.((....)).)))) | -34.2 | 51.4
61 | GAGCAGGGAAACTTGCTC (((((.(....).))))) | -32.1 | 49
62 | GAGCATGGAAACACGCTC ((((.((....)).)))) | -35.6 | 44
63 | GAGCCACGAAAGTGTCTC (((.(((....))).))) | -29 | 50
64 | GAGCCAGGAAACTGGTTC ((.((((....)))).)) | -29.9 | 49.4
65 | GAGCCCGAAAGGGGACTC ((((((....)))..))) | -18.9 | 47.8
66 | GAGCCCGAAAGGGGCCTC ((((((....)))..))) | -13.5 | 49.9
67 | GAGCCCGAAAGGGTGCTC ((((((....)))..))) | -18.6 | 52.1
68 | GAGCCCGGAAACAGGCTC (((((.(....).))))) | -39.4 | 51.5
69 | GAGCCGGGAAACCGGCCC (.(((((....))))).) | -9.15 | 48.2

Row | Sequence | folding enthalpy [1] [kcal/mol] | Tm [2] [°C]
70 | GAGCCTGGAAACGGGCTC (((((.(....).))))) | -47.8 | 58.9
71 | GAGCGACGAAAGTCCCTC (((.(((....))).))) | -16.1 | 43.6
72 | GAGCGACGAAAGTCCTC (((.(((....)))))) | -17.1 | 48.3
73 | GAGCGAGGAAACTCACTC (((.(((....))).))) | -31 | 42.1
74 | GAGCGCGAAAGCGGCCTC ((((((....)))..))) | -11.7 | 51.1
75 | GAGCGCGAAAGCGTCTC ((((((....))).))) | -21.2 | 61.5
76 | GAGCGCGCGAAAGCGCTC (((..(((....)))))) | -12.4 | 64.6
77 | GAGCGCGGAAACGCGCCC (.(((((....))))).) | -5.64 | 59.7
78 | GAGCGGAAACGCTC (((((....))))) | -27.4 | 69.1
79 | GAGCGGCCGAAAGGCCTC (((..(((....)))))) | -6.54 | 28
80 | GAGCGGGGAAACCCGCCC (.(((((....))))).) | -8.26 | 45.1
81 | GAGCGTGGAAACACGCCC (.(((((....))))).) | -7.9 | 47.9
82 | GAGCGTGGAAACGCGCTC (((((.(....).))))) | -21.7 | 66.7
83 | GAGCTACGAAAGTACTC (((.(((....)))))) | -21.3 | 39.1
84 | GAGCTAGAAATAGCTC ((((((....)))))) | -33.6 | 53.4
85 | GAGCTAGCGAAAGCTCTC (((..(((....)))))) | -17 | 45.3
86 | GAGCTCCGAAAGGACTC (((.(((....)))))) | -23.6 | 47.4
87 | GAGCTCGGAAACGAACCC (.(.(((....))).).) | -4.42 | 19.5
88 | GAGCTGGGAAACCAACTC (((.(((....))).))) | -32 | 39.9
89 | GAGCTGGGAAACCAGTTC ((.((((....)))).)) | -24.4 | 47.4
90 | GAGCTGGGAAACTGGCTC ((((..(....)..)))) | -27.6 | 46.7
91 | GAGCTTCCGAAAGGACTC (((..(((....)))))) | -27.4 | 29.2
